In ChEMBL document CHEMBL4689842, “EUbOPEN Chemogenomics Library wave 1” (2021):
Several values for one entry are separate records, joined by “and”; a condition that tells them apart may be missing. Equal entries are not always repeated.

Tested on: Fibroblast
Experiment: Multiplex assay against human fibroblast
Assay type: toxicity, cell-based
In short: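 Compound was added to live cells that had been stained at seeding with Hoechst33342, BioTracker Green Microtubule Cytoskeleton Dye, MitoTracker Red and Annexin V Alexa Fluor 680, and imaging followed on a CQ1 microscope at 37°C and 5% CO2. CellPathfinder machine-learning gating divided cells into Hoechst high-intensity objects or normal cells, normal cells into healthy, pyknosed or fragmented nuclei, and pyknosed cells into mitotic or apoptotic. Tubulin, mitochondrial-mass and membrane-permeability phenotypes are per cents of healthy-nucleus cells.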

[1] = 12 h, 1 µM, compound concentration 1 uM, replicate 1
[2] = 12 h, 1 µM, compound concentration 1 uM, replicate 2
[3] = 12 h, 10 µM, compound concentration 10 uM, replicate 1
[4] = 12 h, 10 µM, compound concentration 10 uM, replicate 2
[5] = 24 h, 1 µM, compound concentration 1 uM, replicate 1
[6] = 24 h, 1 µM, compound concentration 1 uM, replicate 2
[7] = 24 h, 10 µM, compound concentration 10 uM, replicate 1
[8] = 24 h, 10 µM, compound concentration 10 uM, replicate 2
[9] = 48 h, 10 µM, compound concentration 10 uM, replicate 1
[10] = 48 h, 10 µM, compound concentration 10 uM, replicate 2

C[C@@]1(C(=O)Nc2ccc(F)nc2)CCCN1c1nc(Nc2cc(C3CC3)n[nH]2)c2cccn2n1 [BMS-754807]
Population Apoptotic (%) [1]: 63% | Population Fragmented Nuclei (%) [1]: 36% | Population Healthy Nuclei (%) [1]: 50% | Population Hoechst High Intensity Objects (%) [1]: 10% | Population Membrane Permeable-Phenotype (%) [1]: 18% | Population Mitochondria Different-Phenotype (%) [1]: 13% | Population Mitotic Cells (%) [1]: 36% | Population Normal (%) [1]: 89% | Population Pyknosed Nuclei (%) [1]: 13% | Population Tubulin-Different-Phenotype (%) [1]: 69% | Total Cell Count [1]: 257 | Population Apoptotic (%) [2]: 66% | Population Fragmented Nuclei (%) [2]: 75% | Population Healthy Nuclei (%) [2]: 16% | Population Hoechst High Intensity Objects (%) [2]: 28% | Population Membrane Permeable-Phenotype (%) [2]: 50% | Population Mitochondria Different-Phenotype (%) [2]: 33% | Population Mitotic Cells (%) [2]: 33% | Population Normal (%) [2]: 71% | Population Pyknosed Nuclei (%) [2]: 8% | Population Tubulin-Different-Phenotype (%) [2]: 66% | Total Cell Count [2]: 52 | Population Apoptotic (%) [3]: 63% and 78% | Population Fragmented Nuclei (%) [3]: 22% and 25% | Population Healthy Nuclei (%) [3]: 42% | Population Hoechst High Intensity Objects (%) [3]: 16% and 15% | Population Mitotic Cells (%) [3]: 36% and 21% | Population Normal (%) [3]: 84% | Population Pyknosed Nuclei (%) [3]: 34% and 16% | Total Cell Count [3]: 75 and 165 | Population Apoptotic (%) [4]: 80% and 33% | Population Healthy Nuclei (%) [4]: 37% and 58% | Population Hoechst High Intensity Objects (%) [4]: 29% and 13% | Population Membrane Permeable-Phenotype (%) [4]: 17% and 22% | Population Normal (%) [4]: 70% and 86% | Total Cell Count [4]: 87 and 53 | Population Apoptotic (%) [5]: 63% | Population Fragmented Nuclei (%) [5]: 27% | Population Healthy Nuclei (%) [5]: 55% | Population Hoechst High Intensity Objects (%) [5]: 9% | Population Membrane Permeable-Phenotype (%) [5]: 10% | Population Mitochondria Different-Phenotype (%) [5]: 26% | Population Mitotic Cells (%) [5]: 36% | Population Normal (%) [5]: 90% | Population Pyknosed Nuclei (%) [5]: 16% | Population Tubulin-Different-Phenotype (%) [5]: 70% | Total Cell Count [5]: 219 | Population Apoptotic (%) [6]: 75% | Population Fragmented Nuclei (%) [6]: 65% | Population Healthy Nuclei (%) [6]: 19% | Population Hoechst High Intensity Objects (%) [6]: 40% | Population Membrane Permeable-Phenotype (%) [6]: 40% | Population Mitochondria Different-Phenotype (%) [6]: 40% | Population Mitotic Cells (%) [6]: 25% | Population Normal (%) [6]: 59% | Population Pyknosed Nuclei (%) [6]: 15% | Population Tubulin-Different-Phenotype (%) [6]: 60% | Total Cell Count [6]: 44 | Population Apoptotic (%) [7]: 41% and 63% | Population Fragmented Nuclei (%) [7]: 26% and 20% | Population Healthy Nuclei (%) [7]: 53% and 63% | Population Hoechst High Intensity Objects (%) [7]: 21% and 13% | Population Membrane Permeable-Phenotype (%) [7]: 35% and 15% | Population Mitotic Cells (%) [7]: 58% and 36% | Population Normal (%) [7]: 78% and 86% | Population Pyknosed Nuclei (%) [7]: 19% and 15% | Total Cell Count [7]: 80 and 166 | Population Apoptotic (%) [8]: 60% and 37% | Population Healthy Nuclei (%) [8]: 28% and 47% | Population Mitochondria Different-Phenotype (%) [8]: 25% and 59% | Population Mitotic Cells (%) [8]: 40% and 62% | Population Normal (%) [8]: 68% and 90% | Total Cell Count [8]: 83 and 51 | Population Apoptotic (%) [9]: 92% | Population Fragmented Nuclei (%) [9]: 35% | Population Healthy Nuclei (%) [9]: 39% | Population Hoechst High Intensity Objects (%) [9]: 27% | Population Membrane Permeable-Phenotype (%) [9]: 23% | Population Mitochondria Different-Phenotype (%) [9]: 28% | Population Mitotic Cells (%) [9]: 7% | Population Normal (%) [9]: 72% | Population Pyknosed Nuclei (%) [9]: 24% | Population Tubulin-Different-Phenotype (%) [9]: 85% | Total Cell Count [9]: 73 | Population Apoptotic (%) [10]: 70% | Population Fragmented Nuclei (%) [10]: 27% | Population Healthy Nuclei (%) [10]: 56% | Population Hoechst High Intensity Objects (%) [10]: 9% | Population Membrane Permeable-Phenotype (%) [10]: 24% | Population Mitochondria Different-Phenotype (%) [10]: 43% | Population Mitotic Cells (%) [10]: 30% | Population Normal (%) [10]: 90% | Population Pyknosed Nuclei (%) [10]: 15% | Population Tubulin-Different-Phenotype (%) [10]: 100% | Total Cell Count [10]: 72
